Results pooled from the literature.
Protocols differ between the studies behind these lines.
Target: Mitogen-activated protein kinase kinase kinase 2 (MAP3K2, Homo sapiens, UniProt Q9Y2U5)
Sequence (Q9Y2U5 1-619, as in one of the studies): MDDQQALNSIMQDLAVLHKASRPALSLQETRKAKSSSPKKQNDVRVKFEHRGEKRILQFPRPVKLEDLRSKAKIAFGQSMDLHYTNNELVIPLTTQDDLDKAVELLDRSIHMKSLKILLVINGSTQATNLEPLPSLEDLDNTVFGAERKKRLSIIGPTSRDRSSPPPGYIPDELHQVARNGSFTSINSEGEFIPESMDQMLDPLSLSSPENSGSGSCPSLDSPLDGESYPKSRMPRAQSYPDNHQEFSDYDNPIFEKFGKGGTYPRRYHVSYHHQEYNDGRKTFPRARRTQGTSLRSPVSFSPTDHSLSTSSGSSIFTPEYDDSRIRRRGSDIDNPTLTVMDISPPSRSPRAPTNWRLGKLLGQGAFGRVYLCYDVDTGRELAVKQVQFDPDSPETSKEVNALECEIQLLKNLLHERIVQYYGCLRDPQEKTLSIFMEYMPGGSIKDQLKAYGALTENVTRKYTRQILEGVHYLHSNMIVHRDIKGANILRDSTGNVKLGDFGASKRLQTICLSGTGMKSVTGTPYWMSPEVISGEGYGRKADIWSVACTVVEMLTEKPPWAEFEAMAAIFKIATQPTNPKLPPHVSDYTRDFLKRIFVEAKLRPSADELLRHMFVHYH

| SMILES | observed | action | technique | cells | concentration | measurement | value |
| --- | --- | --- | --- | --- | --- | --- | --- |
| CCN(CC)CCNC(=O)c1c(C)[nH]c(/C=C2\C(=O)Nc3ccc(F)cc32)c1C | cell-free assay |  |  |  | 0.5 µM | remaining signal | 51.9% |
| O=C(NCc1ncc(C(F)(F)F)cc1Cl)c1ccc2c(c1)C1(CCS(=O)(=O)CC1)[C@H](C1CC1)N2S(=O)(=O)c1ccc(F)cc1 | cell-free assay |  | competition with immobilised ligand |  | 1 µM | remaining binding | 66% |
| CC(C)(O)[C@H]1CC[C@H](Nc2ccc3ncc(-c4cccc(C(F)(F)F)c4)n3n2)CC1 | enzyme activity | inhibitor |  |  | 1 µM | remaining activity | 95.8% |
| Cc1ccc(C(=O)Nc2ccc(CN3CCN(C)CC3)c(C(F)(F)F)c2)cc1C#Cc1cnc2cccnn12 | enzyme activity | inhibitor |  |  | 23.5 nM | remaining activity | 55% |
| O=C(Nc1cnn(-c2csc(C(=O)NC3COC3)c2)c1)Nc1c(F)cccc1Cl | enzyme activity | inhibitor |  |  | 5 µM | remaining activity | 80.1% |
| CN1CC(Oc2cnc(C#N)cc2-c2ccn3nc(NC(=O)C4CC4)cc3c2)C1 | enzyme activity | inhibitor |  |  | 1 µM | inhibition | 0% |
| CC(C)(C)c1nc(-c2cccc(NS(=O)(=O)c3c(F)cccc3F)c2F)c(-c2ccnc(N)n2)s1 | enzyme activity | inhibitor | radiometric |  | 1 µM | remaining activity | 57% |
| CS(=O)(=O)N1CCCC(NC(=O)[C@H](CCC2CCCCC2)NC(=O)c2ccc(CNc3ncnc4c3nnn4-c3ccccc3)cc2)C1 (some centres unmarked) | cell-free assay |  | competition with immobilised ligand |  | 0.1 µM | remaining binding | 100% |
| CCN1CCN(Cc2ccc(NC(=O)c3ccc(C)c(/C=C/c4cnc5[nH]ccc5c4OC)c3)cc2C(F)(F)F)CC1 | target engagement in cells | inhibitor | chemoproteomics | A-375 | 0.5 µM | inhibition | -0.738% |
| CCOc1cc(-c2nncn2C)ccc1Nc1ncc2cc(C)nc(NCC(C)(C)C)c2n1 | cell-free assay |  | TR-FRET |  | 1 µM | inhibition | ≤ 15% |
| Cc1c(C(=O)O)cc(-c2ccc(C3CCNCC3)cc2)c2ccc(-c3ccc(C(F)(F)F)cc3)cc12 | binding |  | competition with immobilised ligand |  | 1 µM | remaining binding | 100% |
| N#CCCc1ccc2c(c1)-c1[nH]c3ccc([N+](=O)[O-])cc3c1CC(=O)N2 | cell-free assay |  |  |  | 0.5 µM | remaining signal | 61.5% |
| COc1cc(Cl)c(C(=O)N[C@@H](CN[C@H]2CC[C@@H](N)CC2)Cc2ccc(C#N)cc2)cc1-c1ccc(CN[C@H](C)c2ccc(C)cc2)o1 | enzyme activity | inhibitor |  |  | 1 µM | remaining activity | 110% |
| CN(C)C(=O)Cn1cc(-c2nc([C@@](C)(c3ccc(-c4cnc(N)nc4)cc3)C3CC3)no2)cn1 | cell-free assay |  | competition with immobilised ligand |  | 1 µM | remaining binding | 94% |
